The source of these data is ChEMBL document CHEMBL1138317, “Antibacterial oxazolidinones possessing a novel C-5 side chain. (5R)-trans-3-[3-Fluoro-4- (1-oxotetrahydrothiopyran-4-yl)phenyl]-2- oxooxazolidine-5-carboxylic acid amide (PF-00422602), a new lead compound” (J Med Chem, 2007).

The subject of data set [1] is Escherichia coli. Nature of the data set: Inhibition of protein synthesis in Escherichia coli by cell-free transcription-translation assay. Format: functional. Put shortly:
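E. coli cell-free coupled transcription/translation run in microtiter format with a luciferase reporter; luminescence was the read-out for protein synthesis.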

For data set [2], the system named is Staphylococcus aureus. Briefly: Antibacterial activity against levofloxacin-oxacillin-resistant Staphylococcus aureus UC76 SA1 by micro-broth technology. Format: functional. Put shortly:
(§1)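 Drug-resistant panel strains (levofloxacin/oxacillin-resistant S. aureus, levofloxacin/penicillin-resistant S. pneumoniae, vancomycin-resistant E. faecalis and E. faecium). Broth microdilution MIC in µg/mL; value reported as MIC90 across the strains of each resistant group.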

For data set [3], the system named is Streptococcus pneumoniae. Nature of the data set: Antibacterial activity against levofloxacin-penicillin-resistant Streptococcus pneumoniae SV1 SP3 by microbroth technology. It is filed as functional. Summed up: as §1
(In general: Broth dilution looks for growth in wells or tubes with falling amounts of substance.)

The subject of data set [4] is Enterococcus faecalis. Nature of the data set: Antibacterial activity against vancomycin-resistant Enterococcus faecalis MGH2 EF1 by microbroth technology. It is filed as functional. Summed up:
as §1

In data set [5] the test system is Enterococcus faecium. Nature of the data set: Antibacterial activity against vancomycin-resistant Enterococcus faecium by micro-broth technology. It is filed as functional. Summed up:
as §1

Data set [6] deals with T1, Amine oxidase [flavin-containing] A (Homo sapiens, UniProt P21397).
T1 sequence (P21397 whole entry): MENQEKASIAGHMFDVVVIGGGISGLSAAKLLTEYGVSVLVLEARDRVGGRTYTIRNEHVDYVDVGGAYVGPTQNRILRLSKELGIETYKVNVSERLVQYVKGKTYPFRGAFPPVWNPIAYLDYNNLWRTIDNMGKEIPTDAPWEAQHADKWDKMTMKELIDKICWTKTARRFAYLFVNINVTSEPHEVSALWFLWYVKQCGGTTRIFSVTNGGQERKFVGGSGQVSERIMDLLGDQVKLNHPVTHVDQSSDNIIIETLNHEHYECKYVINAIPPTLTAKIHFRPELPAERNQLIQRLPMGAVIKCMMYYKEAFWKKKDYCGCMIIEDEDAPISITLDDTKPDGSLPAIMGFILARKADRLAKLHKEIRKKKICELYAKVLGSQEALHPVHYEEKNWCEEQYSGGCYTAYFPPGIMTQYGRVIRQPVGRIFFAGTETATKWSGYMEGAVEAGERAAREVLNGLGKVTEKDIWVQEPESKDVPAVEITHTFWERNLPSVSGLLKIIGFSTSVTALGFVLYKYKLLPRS
Nature of the data set: Inhibition of human recombinant MAOA.

Data set [7] has as its system Haemophilus influenzae. Briefly: Antibacterial activity against Haemophilus influenzae by micro-broth technology. It is filed as functional. Summed up: (§2)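 MIC determined by broth microdilution, reported in µg/mL.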
Data set [8] deals with Moraxella catarrhalis. Nature of the data set: Antibacterial activity against Moraxella catarrhalis by microbroth technology. Format: functional. Put shortly: as §2
The test system of data set [9] is Staphylococcus aureus. Briefly: Antibacterial activity against Staphylococcus aureus UC76 in po dosed CD1 mouse systemic infection model assessed as mortality after 7 days. Format: functional.
Data set [10] is described as follows: Cmax in Sprague-Dawley rat at 20 mg/kg, po. Format: ADME, organism-based. Further details: dose 20 mg/kg, route oral. The conditions noted are these: in vivo.
Data set [11] can be described thus: AUC in Sprague-Dawley rat at 20 mg/kg, po. Format: ADME, organism-based, Plasma. Further details: dose 20 mg/kg, route oral. To be noted: Sprague-Dawley, plasma.
Data set [12] can be described thus: Clearance in Sprague-Dawley rat at 10 mg/kg, iv. The conditions noted are these: in vivo. Format: ADME, organism-based. Further details: dose 10 mg/kg, route intravenous.
A short description of data set [13]: Volume of distribution at steady state in Sprague-Dawley rat at 10 mg/kg, iv. It is filed as ADME, organism-based. Also noted: dose 10 mg/kg, route intravenous. To be noted: in vivo, read-out: Vdss.
A short description of data set [14]: Half life in Sprague-Dawley rat at 20 mg/kg, po. It is filed as ADME, organism-based. Also noted: dose 20 mg/kg, route oral. The conditions noted are these: in vivo.
A short description of data set [15]: Bioavailability in Sprague-Dawley rat at 20 mg/kg, po. It is filed as ADME, organism-based. To be noted: Sprague-Dawley, in vivo.

Structures are written as SMILES. Values after ≈ are worked out from the molar mass of the structure shown.

For `NC(=O)[C@H]1CN(c2cc(F)c(C3CCS(=O)(=O)CC3)c(F)c2)C(=O)O1`, the IC50 (usually the midpoint of a concentration-inhibition curve) in data set [1] stood at 6.28 µM; in data set [6], 293 µM. In addition, the MIC in data set [2] is 4 µg/mL (≈ 10.7 µM); in data set [3], 4 µg/mL (≈ 10.7 µM); in data set [4], 4 µg/mL (≈ 10.7 µM); in [5] it was 8 µg/mL (≈ 21.4 µM); in data set [7], > 8 µg/mL; in [8], > 8 µg/mL. The PD50 in [9] is 15 mg/kg.
Consider `NC(=O)[C@H]1CN(c2ccc(N3CCOCC3)c(F)c2)C(=O)O1`, for which the values for the IC50 in data set [1] and in data set [6] were 23 µM and 146 µM, respectively. For the same compound, the MIC in [2] is 4 µg/mL (≈ 12.9 µM); in [3], 4 µg/mL (≈ 12.9 µM); in [4], 32 µg/mL (≈ 103 µM); in data set [5], 32 µg/mL (≈ 103 µM); in [7], > 8 µg/mL; in [8], > 8 µg/mL. In addition, in [9], the PD50 came out at 8.22 mg/kg.
On to `NC(=O)[C@H]1CN(c2cc(F)c(N3CCOCC3)c(F)c2)C(=O)O1`, for which the 50% inhibitory concentration (IC50) in [1] came out at 17 µM; in [6], 63 µM. For the same compound, the MIC90 – broadly, the lowest concentration that inhibits either 90% of growth or 90% of the strains tested, depending on the study – in data set [2] was determined as 4 µg/mL (≈ 12.2 µM); in [3], 4 µg/mL (≈ 12.2 µM); in data set [4], 8 µg/mL (≈ 24.4 µM); in data set [5], 8 µg/mL (≈ 24.4 µM). The MIC in data set [7] and in data set [8] was > 8 µg/mL each time. In addition, in data set [9], the PD50 came to 6.7 mg/kg.
For `NC(=O)[C@H]1CN(c2ccc(C3CCS(=O)(=O)CC3)c(F)c2)C(=O)O1`, the figures for the IC50 in [1] and in data set [6] were 5.89 µM and 105 µM, respectively. For the same compound, the MIC90 in data set [2] is 2 µg/mL (≈ 5.61 µM); in data set [3], 2 µg/mL (≈ 5.61 µM); in data set [4], 2 µg/mL (≈ 5.61 µM); in [5], 4 µg/mL (≈ 11.2 µM). Moreover, the MIC in [7] and in [8] was > 8 µg/mL in each case. The PD50 in data set [9] was 2.1 mg/kg. In [10], the Cmax – broadly, the maximum level reached in the sampled fluid or tissue – came to 1880 ng/mL. Moreover, the AUC (in general, the area under the concentration-time curve, a measure of exposure) in [11] worked out at 8620 ng·h/mL. In addition, the clearance (as a rule, the volume of plasma or blood freed of the substance per unit of time) in data set [12] turned out to be 12.9 mL/min/kg. The Vd in [13] turned out to be 1.11 L/kg. The half-life (as a rule, the time needed for the level to fall by half in the phase considered) in data set [14] is 1.58 h. Further, the bioavailability – broadly, dose-corrected exposure relative to a reference, in per cent – in data set [15] stood at 40%.
Consider `NC(=O)[C@H]1CN(c2ccc(C3CCOCC3)c(F)c2)C(=O)O1`, for which the IC50 was 6.1 µM in data set [1] and 58 µM in data set [6]. In addition, the MIC in data set [2] was 4 µg/mL (≈ 13 µM); in data set [3] it was 2 µg/mL (≈ 6.49 µM); in data set [4] it was 4 µg/mL (≈ 13 µM); in data set [5] it was 8 µg/mL (≈ 25.9 µM); in data set [7] it was > 8 µg/mL; in data set [8], > 8 µg/mL.
Take `NC(=O)[C@H]1CN(c2cc(F)c(C3CC[S+]([O-])CC3)c(F)c2)C(=O)O1` (stereo not given in full): the IC50 in data set [1] worked out at 3.6 µM; in data set [6], 355 µM. The MIC90 in data set [2], in data set [3], in data set [4] and in data set [5] was 2 µg/mL (≈ 5.58 µM) in each case. Moreover, the MIC in data set [7] and in data set [8] was > 8 µg/mL each time. For the same compound, the PD50 in data set [9] turned out to be 1.1 mg/kg. In [10], the peak level (Cmax) was 4690 ng/mL. The AUC in data set [11] was found to be 15400 ng·h/mL. This compound also registered a clearance in [12] of 12.8 mL/min/kg. In addition, in [13], the Vd was 0.83 L/kg. The compound also showed a half-life in data set [14] of 2.24 h. The same compound yielded a bioavailability in [15] of 65%.
